Assay [1] relates to Canis familiaris. As to the kind of experiment: Concentration required to inhibit pentagastrin-induced gastric acid secretion in heidenhain pouch dogs upon intravenous administration. It is filed as functional. Particulars: Canis lupus familiaris, Stomach. The gist of the method: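 Male beagle dogs with Heidenhain pouch, fasted 18 h with water allowed. Pentagastrin infused at 8 µmol/kg/h through femoral vein. Compound dissolved in DMF and given iv 3 h after infusion start. Juice collected every 15 min, volume measured, acidity titrated with 0.05 N NaOH to pH 7.0.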

Assay [2] concerns Canis familiaris. As to the kind of experiment: Concentration required to inhibit pentagastrin-induced gastric acid secretion in heidenhain pouch dogs upon peroral administration. The class given is functional. Particulars: Canis lupus familiaris, Stomach, po. The procedure, abridged:
(§1)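 Male beagle dogs with Heidenhain pouch, food withheld 18 h (water free). Pentagastrin 8 µmol/kg/h infused via femoral vein from 3 h before until 6 h after oral dosing. Gastric juice collected every 15 min; acidity by automatic titration with 0.05 N NaOH to pH 7.0. Inhibition relative to values just before dosing.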

The test system of assay [3] is Canis familiaris. As to the kind of experiment: Compound at an peroral dose of 1 umol/kg was tested for the inhibition of pentagastrin-induced gastric acid secretion in heidenhain pouch dogs. To be noted: Canis lupus familiaris, Stomach, po. It is filed as functional. The procedure, abridged: as §1
Assay [4] deals with Canis familiaris. As to the kind of experiment: Compound at an peroral dose of 3 uM/Kg was tested for the inhibition of pentagastrin-induced gastric acid secretion in heidenhain pouch dogs. The class given is functional, Canis lupus familiaris, Stomach. The gist of the method: as §1
For assay [5], the system named is Rattus norvegicus. As to the kind of experiment: Inhibition of pentagastrin-induced gastric acid secretion in anathesized rats upon intravenous administration. Particulars: Stomach. It is filed as functional. The gist of the method: (§2)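 Anesthetized rats, pylorus-ligated with duodenal cannula. Stomach perfused with saline (pH 7.0) at 3 mL/min. Acid output by continuous pH-stat titration with 25 mM NaOH to pH 7.0, per 10 min. Pentagastrin infused iv via femoral vein. Compound in polyethylene glycol 300 given iv 1 h after pentagastrin start. ED50 is the dose reducing acid to 50% of maximum.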

For assay [6], the target named is Cholecystokinin receptor (Rattus norvegicus) (UniProt P30551+P30553). As to the kind of experiment: Ratio of inhibitory concentration; CCK-A receptor to CCK-B receptor. The class given is protein assay.
Assay [7] deals with T1, Gastrin/cholecystokinin type B receptor (Rattus norvegicus, UniProt P30553).
T1 sequence (P30553 whole entry): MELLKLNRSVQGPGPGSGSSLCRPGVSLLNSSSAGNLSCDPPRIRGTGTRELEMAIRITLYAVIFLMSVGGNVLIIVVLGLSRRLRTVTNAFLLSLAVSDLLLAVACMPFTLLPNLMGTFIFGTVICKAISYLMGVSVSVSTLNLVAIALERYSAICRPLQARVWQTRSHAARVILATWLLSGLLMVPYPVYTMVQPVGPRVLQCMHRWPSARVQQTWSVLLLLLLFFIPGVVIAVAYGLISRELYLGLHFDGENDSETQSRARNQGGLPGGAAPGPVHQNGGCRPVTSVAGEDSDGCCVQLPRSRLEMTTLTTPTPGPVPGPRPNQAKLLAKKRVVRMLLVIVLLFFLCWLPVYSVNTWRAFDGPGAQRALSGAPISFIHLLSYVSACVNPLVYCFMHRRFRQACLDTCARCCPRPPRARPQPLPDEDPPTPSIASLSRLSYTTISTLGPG
As to the kind of experiment: Inhibitory concentration against radioligand [125I]CCK-8 binding to gastrin/Cholecystokinin type B receptor from rat brain. The procedure, abridged: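 SD rat whole-brain membranes prepared by sucrose homogenisation, differential centrifugation and Triton X-100 wash. Incubated 120 min at 25 °C with [125I]BH-CCK-8 and compound (in DMSO) in 10 mM HEPES pH 6.5 with NaCl, MgCl2, EDTA, bacitracin. Filtration, γ-counting. Nonspecific binding with […] CCK-8. IC50 is the concentration giving 50% inhibition of specific binding.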

Assay [8] concerns the target T2, Cholecystokinin receptor type A (Rattus norvegicus, UniProt P30551).
T2 sequence (P30551 whole entry): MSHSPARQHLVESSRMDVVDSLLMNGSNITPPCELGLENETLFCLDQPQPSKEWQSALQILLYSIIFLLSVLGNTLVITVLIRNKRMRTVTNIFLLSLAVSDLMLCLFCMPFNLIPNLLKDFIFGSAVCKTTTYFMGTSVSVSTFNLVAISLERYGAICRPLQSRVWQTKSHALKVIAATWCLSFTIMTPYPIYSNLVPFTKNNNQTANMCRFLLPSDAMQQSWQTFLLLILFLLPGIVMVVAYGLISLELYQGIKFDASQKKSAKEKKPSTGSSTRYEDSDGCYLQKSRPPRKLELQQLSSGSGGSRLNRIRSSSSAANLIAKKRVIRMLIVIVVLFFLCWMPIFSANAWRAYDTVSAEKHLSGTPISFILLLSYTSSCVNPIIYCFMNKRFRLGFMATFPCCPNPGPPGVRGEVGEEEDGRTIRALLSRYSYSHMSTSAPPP
As to the kind of experiment: Inhibitory concentration against radioligand [3 H]L-364,718 binding to gastrin/Cholecystokinin type A receptor from rat pancreas. The procedure, abridged: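 Rat pancreas membranes in 50 mM Tris-HCl pH 7.7 containing BSA, MgCl2, bacitracin and DTT. Incubated 30 min at 37 °C with [3H]L-364,718 and compound (in DMSO). Filtration, scintillation counting. Nonspecific binding with […] L-364,718. IC50 is the concentration inhibiting specific binding by 50%.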

The subject of assay [9] is Rattus norvegicus. As to the kind of experiment: Inhibition of pentagastrin-induced gastric acid secretion in anathesized rats at 0.1 uM/Kg upon intravenous administration. The class given is functional, Stomach. The procedure, abridged:
as §2

In assay [10] the test system is Rattus norvegicus. As to the kind of experiment: Inhibition of pentagastrin-induced gastric acid secretion in anathesized rats at 0.03 uM/Kg upon intravenous administration. The class given is functional, Stomach. The procedure, abridged:
as §2

Assay [11] has as its system Canis familiaris. As to the kind of experiment: Compound at an peroral dose of 0.03 uM/Kg was tested for the inhibition of pentagastrin-induced gastric acid secretion in heidenhain pouch dogs. The class given is functional, Canis lupus familiaris, Stomach. The procedure, abridged: as §1
The test system of assay [12] is Canis familiaris. As to the kind of experiment: Compound at an peroral dose of 0.1 uM/Kg was tested for the inhibition of pentagastrin-induced gastric acid secretion in heidenhain pouch dogs. The class given is functional, Canis lupus familiaris, Stomach. The gist of the method: as §1
Assay [13] relates to Rattus norvegicus. As to the kind of experiment: Inhibition of pentagastrin-induced gastric acid secretion in Dawley rats following intravenous administration. To be noted: Stomach. It is filed as functional. The gist of the method: as §2
The subject of assay [14] is Canis familiaris. As to the kind of experiment: Compound at an peroral dose of 0.3 uM/Kg was tested for the inhibition of pentagastrin-induced gastric acid secretion in heidenhain pouch dogs. It is filed as functional, Canis lupus familiaris, Stomach. The procedure, abridged:
as §1

Each structure is given as a SMILES string.

Results on 19 molecules are retold here after ChEMBL document CHEMBL1130288, “(3R)-N-(1-(tert-butylcarbonylmethyl)-2,3-dihydro-2-oxo-5-(2-pyridyl)-1H-1,4-benzodiazepin-3-yl)-N'-(3-(methylamino)phenyl)urea (YF476): a potent and orally active gastrin/CCK-B antagonist” (J Med Chem, 1997).

In the case of `Cc1cccc(NC(=O)N[C@@H]2N=C(c3ccccc3)c3ccccc3N(CC(=O)c3ccccc3C)C2=O)c1`, the values for the ED50 in assay [1], in assay [2] and in assay [5] were 0.026 µmol/kg, 1.9 µmol/kg and 0.0083 µmol/kg, respectively. In assay [3], this molecule registered an inhibition in vivo at 1 µmol/kg of 26%. In assay [4], this molecule had an Inhibition of 72%. In addition, the Ratio in assay [6] is 1330.

Regarding `CC(C)(C)C(=O)CN1C(=O)[C@H](NC(=O)Nc2cccc(N3CCCC3)c2)N=C(c2ccccc2)c2ccccc21`, the IC50 in [7] turned out to be 0.17 nM; in [8], 157 nM. Moreover, the Inhibition in [9] is listed as 79%. For the same molecule, the Ratio in assay [6] was found to be 923.

Consider `Cc1cccc(NC(=O)N[C@@H]2N=C(c3ccccc3)c3ccccc3N(CC(=O)C(C)(C)C)C2=O)c1`, for which the IC50 stood at 0.52 nM in assay [7] and 111 nM in assay [8]. Besides, the Inhibition is recorded as 53% in assay [4] and 77% in assay [10]. Besides, the Ratio in assay [6] amounted to 213.

On to `CN(C)c1cccc(NC(=O)N[C@H]2N=C(c3ccccn3)c3ccccc3N(CC(=O)C(C)(C)C)C2=O)c1`, for which the IC50 in [7] was found to be 1.26 nM; in assay [8], 572 nM. For the same molecule, the Ratio in assay [6] was determined as 454.

As to `CC(C)(C)C(=O)CN1C(=O)[C@H](NC(=O)Nc2cccc(N3CCCC3)c2)N=C(c2ccccn2)c2ccccc21`, the IC50 was determined as 0.11 nM in assay [7] and 253 nM in assay [8]. In addition, in [9], the Inhibition is reported as 75%. Besides, in [6], the Ratio was determined as 2300.

In the case of `CNc1cccc(NC(=O)N[C@@H]2N=C(c3ccccn3)c3ccccc3N(CC(=O)C(C)(C)C)C2=O)c1` [NETAZEPIDE], the figures for the ED50 in assay [1], in [2] and in assay [13] were 0.018 µmol/kg, 0.021 µmol/kg and 0.008 µmol/kg, respectively. Further, the Inhibition in assay [11] is 65%; in [12], 100%; in assay [9] it was 87%. In assay [6], the Ratio was 5020.

As to `CCN(CC)c1cccc(NC(=O)N[C@@H]2N=C(c3ccccn3)c3ccccc3N(CC(=O)C(C)(C)C)C2=O)c1`, the IC50 in assay [7] came out at 0.11 nM; in assay [8], 301 nM. The molecule further yielded an Inhibition in assay [9] of 74%. Moreover, the Ratio in [6] is 2740.

Consider `CCN(CC)c1cccc(NC(=O)N[C@@H]2N=C(c3ccccc3)c3ccccc3N(CC(=O)C(C)(C)C)C2=O)c1`, for which the IC50 in assay [7] amounted to 0.14 nM; in assay [8] it was 558 nM. In [9], this molecule returned an Inhibition of 82%. For the same molecule, the Ratio in [6] amounted to 3990.

With `CN(C)c1cccc(NC(=O)N[C@@H]2N=C(c3ccccc3)c3ccccc3N(CC(=O)C(C)(C)C)C2=O)c1`, the IC50 in assay [7] amounted to 0.21 nM; in [8], 89 nM. The Inhibition was found to be 99% in [4] and 65% in [9]. The same molecule returned an ED50 in assay [13] of 0.012 µmol/kg. Further, the Ratio in assay [6] turned out to be 423.

On to `CC(C)(C)C(=O)CN1C(=O)C(NC(=O)Nc2cccc(NC=O)c2)N=C(c2ccccc2)c2ccccc21` (configuration not stated), for which the IC50 in assay [7] is 0.59 nM; in assay [8], 561 nM. The Inhibition in [9] amounted to 74%. In assay [6], the Ratio came to 951.

`Cc1cccc(NC(=O)N[C@@H]2N=C(c3ccccn3)c3ccccc3N(CC(=O)C(C)(C)C)C2=O)c1` displayed an IC50 in assay [8] of 470 nM. Besides, the Inhibition came to 7% in [14], 97% in assay [4] and 78% in [9]. Besides, the Ratio in assay [6] turned out to be 1070.

In assay [9], `CC(C)(C)C(=O)CN1C(=O)[C@H](NC(=O)Nc2cccc(N)c2)N=C(c2ccccc2)c2ccccc21` displayed an Inhibition of 75%. For the same molecule, in [6], the Ratio was 1910.

As for `CC(C)(C)C(=O)CN1C(=O)[C@H](NC(=O)Nc2cccc(N3CCCCC3)c2)N=C(c2ccccn2)c2ccccc21`, the figures for the IC50 in [7] and in assay [8] were 0.84 nM and 944 nM, respectively. In addition, the Inhibition in assay [9] is given as 55%. Also, the Ratio in assay [6] was determined as 1120.

In the case of `CC(C)(C)C(=O)CN1C(=O)[C@H](NC(=O)Nc2cccc(N)c2)N=C(c2ccccn2)c2ccccc21`, the IC50 in assay [7] is 0.43 nM; in assay [8] it was 1820 nM. Also, the Inhibition in assay [9] is reported as 62%. Moreover, the Ratio in [6] was determined as 4230.

With `CC(C)(C)C(=O)CN1C(=O)C(NC(=O)Nc2cccc([N+](=O)[O-])c2)N=C(c2ccccc2)c2ccccc21` (configuration not stated), the IC50 was 0.16 nM in assay [7] and 589 nM in [8]. Besides, the Inhibition in [9] is reported as 76%. The Ratio in assay [6] amounted to 3680.

As for `CC(C)(C)C(=O)CN1C(=O)C(NC(=O)Nc2cccc(C#N)c2)N=C(c2ccccc2)c2ccccc21` (configuration not stated), the values for the IC50 in assay [7] and in assay [8] were 1.29 nM and 700 nM, respectively. Besides, in assay [9], the Inhibition was 65%. Further, in assay [6], the Ratio came to 542.

In assay [9], `CNc1cccc(NC(=O)N[C@@H]2N=C(c3ccccc3)c3ccccc3N(CC(=O)C(C)(C)C)C2=O)c1` gave an Inhibition of 80%. For the same molecule, the Ratio in assay [6] is 1090.

With `CN(C)c1cccc(NC(=O)N[C@@H]2N=C(c3ccccn3)c3ccccc3N(CC(=O)C(C)(C)C)C2=O)c1`, the ED50 was determined as 0.014 µmol/kg in assay [1] and 0.011 µmol/kg in assay [13]. The Inhibition amounted to 77% in [11], 98% in assay [12] and 65% in [10]. Also, the Ratio in assay [6] was 565.

Take `CC(C)(C)C(=O)CN1C(=O)C(NC(=O)Nc2cccc(C(=O)O)c2)N=C(c2ccccc2)c2ccccc21` (configuration not stated): the IC50 in assay [7] was determined as 3.29 nM; in assay [8], 2060 nM. The same molecule gave an Inhibition in assay [9] of 56%. Besides, the Ratio in [6] is 626.

In general, ED50 refers to the dose that gives a 50% effect, or the effect in half of the subjects. A low value points to an effect at a small dose. One may read the inhibition in vivo as the percentage by which the read-out fell short of the control. One may read the Inhibition as the percentage by which the read-out fell short of the control. As usually defined, the IC50 is the concentration that inhibits the measured activity by half. A low value points to greater potency in that assay.
